Publication PMC3058861 (Archives of biochemistry and biophysics, 2010)
Values after ≈ are worked out from the molar mass of the structure shown. Counter-ions that a name gives are not always drawn. Like-named read-outs stand apart in the source and are kept apart here.

Assays:
[1] = Determination of DHEA solubility by light scattering; type: physicochemical; details: potassium phosphate buffer, pH 7, aqueous buffer
hSULT2A1 [2] = biological target: T1, hSULT2A1 (Homo sapiens, UniProt Q06520); experiment: Kinetics of DHEA sulfation catalyzed by recombinant hSULT2A1; type: biochemical; details: for substrate inhibition by DHEA: 0.1-2.0 μM DHEA; for substrate inhibition by PAPS: 1.0-300 μM PAPS
T1 sequence (Q06520 1-285): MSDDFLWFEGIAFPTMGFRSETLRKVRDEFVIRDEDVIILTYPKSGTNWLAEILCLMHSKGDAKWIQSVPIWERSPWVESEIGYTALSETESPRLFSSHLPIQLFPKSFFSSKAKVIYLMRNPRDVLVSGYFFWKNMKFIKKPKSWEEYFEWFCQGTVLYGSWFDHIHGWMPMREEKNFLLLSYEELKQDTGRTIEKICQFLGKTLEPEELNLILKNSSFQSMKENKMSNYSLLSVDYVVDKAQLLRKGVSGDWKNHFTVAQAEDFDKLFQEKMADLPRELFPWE

hSULT2A1-PAP complex = biological target: T2, hSULT2A1-PAP complex (Homo sapiens, UniProt Q06520); experiment: Ligand binding to the hSULT2A1-PAP complex by intrinsic tryptophan fluorescence
T2 sequence (Q06520 1-285): T1 sequence (Q06520 1-285)

hSULT2A1 [3] = biological target: T1, hSULT2A1; experiment: Ligand binding to ligand-free hSULT2A1 by intrinsic tryptophan fluorescence; details: read-out: dissociation constant (hyperbolic single site); ligand-free enzyme, pH 7.0, 37 °C
hSULT2A1-DHEA complex = biological target: T3, hSULT2A1-DHEA complex (Homo sapiens, UniProt Q06520); experiment: Ligand binding to the hSULT2A1-DHEA complex by intrinsic tryptophan fluorescence; details: read-out: Kd2(app); enzyme pretreated with 80 μM (0.08 mM) DHEA
T3 sequence (Q06520 1-285): T1 sequence (Q06520 1-285)
Outline: (§1)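 Purified recombinant hSULT2A1 at 25 nM (dimer basis) was equilibrated 15 min, then pretreated with 80 μM DHEA or 80 μM DHEAS. Test ligand (1.0–300 μM) was added stepwise with stirring at 37 ± 2 °C, and intrinsic tryptophan fluorescence was read after each addition. Data were fitted to a two-site Adair model, with Kd taken as the reciprocal association constants. Triplicates, mean ± SD.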

hSULT2A1-DHEAS complex = biological target: T4, hSULT2A1-DHEAS complex (Homo sapiens, UniProt Q06520); type: binding; details: for Kd: enzyme pretreated with 80 μM (0.08 mM) DHEAS
T4 sequence (Q06520 1-285): T1 sequence (Q06520 1-285)
Outline: as §1

hSULT2A1 [4] = biological target: T1, hSULT2A1; details: sulfation of pregnenolone; cited from earlier work
[5] = 0.25-20 μM DHEA, 200 μM PAPS, pH 7.0, 37 °C, substrate inhibition equation
[6] = read-out: Kd2(app), in the presence of 100 μM (0.1 mM) PAP

Q: With C[C@]12CC[C@H](O)CC1=CC[C@@H]1[C@@H]2CC[C@]2(C)C(=O)CC[C@@H]12 [DHEA, dehydroepiandrosterone (5-androsten-3β-ol-17-one)] as the molecule, how does the solubility [1] read?
A: The solubility was 80 µM (≈ 23.1 µg/mL).

Q: And the “substrate inhibition by DHEA” value (hSULT2A1 [2]; intermediate PAPS 5.0 – 60 μM)?
A: The value was “substrate inhibition was observed”.

Q: And the “substrate inhibition by DHEA” value (hSULT2A1 [2]; lowest (1.0 μM) and highest (100 and 300 μM) PAPS)?
A: Its value is “substrate inhibition was not evident”.

Q: And the “Kis (substrate inhibition constant)” value (hSULT2A1 [2]; [5])?
A: The value was 8 ± 3 µM.

Q: And the Km (hSULT2A1 [2]; [5])?
A: Its Km is 0.8 ± 0.3 µM.

Q: What about the Vmax (hSULT2A1 [2]; [5]) of the same molecule?
A: Its Vmax is 245 ± 40 nmol/min/mg.

Q: And the Kd (hSULT2A1-PAP complex; [6])?
A: The Kd was 22 ± 3.2 µM.

Q: Which Kd (hSULT2A1 [3]) does the source give for C[C@]12CC[C@H](OS(=O)(=O)O)CC1=CC[C@@H]1[C@@H]2CC[C@]2(C)C(=O)CC[C@@H]12 [DHEAS, dehydroepiandrosterone sulfate] here?
A: The Kd was 7.2 ± 0.3 µM.

Q: What about the Kd (hSULT2A1-PAP complex; read-out: Kd1(app), in the presence of 100 μM (0.1 mM) PAP) of the same molecule?
A: Its Kd is 3.3 ± 0.2 µM.

Q: And the Kd (hSULT2A1-PAP complex; [6])?
A: The Kd was 3.3 ± 0.2 µM.

Q: And the Kd (hSULT2A1-PAP complex; read-out: Kd(app) (hyperbolic single site), in the presence of 100 μM PAP)?
A: The Kd was 3.3 ± 0.2 µM.

Q: What does the source list for Nc1ncnc2c1ncn2[C@@H]1O[C@H](COP(=O)(O)O)[C@@H](OP(=O)(O)O)[C@H]1O [PAP, adenosine 3′,5′-diphosphate]?
A: Kd (hSULT2A1-DHEA complex): 243 ± 27 µM; Kd (hSULT2A1-DHEAS complex; read-out: Kd2(app)): 415 ± 75 µM

Q: Which results are given for Nc1ncnc2c1ncn2[C@@H]1O[C@H](COP(=O)(O)OS(=O)(=O)O)[C@@H](OP(=O)(O)O)[C@H]1O [PAPS, 3′-phosphoadenosine 5′-phosphosulfate]?
A: substrate inhibition by PAPS (hSULT2A1 [2]; 80 μM DHEA): significant substrate inhibition; substrate inhibition by PAPS (hSULT2A1 [2]; DHEA 0.1 μM - 2.0 μM): no indication that PAPS displayed substrate inhibition; substrate inhibition by PAPS (hSULT2A1 [2]; DHEA 5.0 μM or 20 μM): did not exhibit substrate inhibition; Kd2(app) relative to Kd1(app) (hSULT2A1-DHEAS complex; enzyme pretreated with 80 μM DHEAS): over 200 fold; Kd (hSULT2A1-DHEAS complex; read-out: Kd1(app)): 1.3 ± 0.4 µM; Kd (hSULT2A1-DHEAS complex; read-out: Kd2(app)): 315 ± 27 µM

Q: Which “catalytic efficiency (kcat/Km) with hSULT2A1 relative to hSULT2B1 and hSULT2B2” value (hSULT2A1 [4]) does the source give for CC(=O)[C@H]1CC[C@H]2[C@@H]3CC=C4C[C@@H](O)CC[C@]4(C)[C@H]3CC[C@]12C [pregnenolone] here?
A: The value was 3-8 fold.
